Results taken from the EternaBench riboswitch data.

System: MS2 coat protein
Assay: apparent Kd, MS2 coat protein; higher = weaker binding; RNA-MaP array; FMN 200 µM where present
Summary of the method: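 The apparent Kd comes from binding curves fitted cluster by cluster, filtered, and summarised as a median. Those curves followed SNAP-549-labelled MS2 coat protein from 0.7 or 1.5 nM, doubling to 3 µM, on Illumina sequencing-chip clusters where stalled E. coli RNA polymerase had transcribed the designs, without and then with constant ligand. The buffer was 100 mM Tris-HCl pH 7.5, 80 mM KCl, 4 mM MgCl2, BSA, DTT, yeast tRNA and Tween-20, and green signal was normalised to red-channel RNA signal and control-cluster median Fmax.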

[1] = designed as: OFF switch for flavin mononucleotide, no ligand
[2] = ligand present: flavin mononucleotide, designed as: OFF switch for flavin mononucleotide
[3] = designed as: ON switch for flavin mononucleotide, no ligand
[4] = ligand present: flavin mononucleotide, designed as: ON switch for flavin mononucleotide

Sequence	apparent Kd [1]	apparent Kd [2]	apparent Kd [3]	apparent Kd [4]
GACUGCUGAGGAUAUACAUGAGGAUCACCCAUGUGCUUCAGUAUCGAAAGAUACAUUGGUAGAAGGUAGUAGUC	0.0118 µM	0.0208 µM		
CGGUCUUGCAACUAUUUGUUUCACAUGAGGAUCACCCAUGUCAGAAGGAGGUGCGUCUAUUAGACCUAGGAUAUGACGUGUAAG	0.0155 µM	0.026 µM		
GGGUCACAUGAGGAUCACCCAUGUGAGGAUAUGAUACUAUGUACUUCGGUACAUAGUAUCAGAAGGCACAUAAA	0.0366 µM	0.123 µM		
UGGGCCCGAACAGGAUAUGUAACCAGUCCCUCACAUGAGGAUCACCCAUGUCCAAGGGCUCGAAGGCAGAAGGGUUAAGGCUGU			0.74 µM	0.138 µM
ACGCAUUGCCUUUGGUAGUGCGUUACAUGAGGAUCACCCAUGUAGGAUAUGGUAGGCAAAGCUUACCAGAAGGACAUGAUAAUU	0.0495 µM	0.238 µM		
AUCAGCACGUGAGGAUAUGCGUUACUGCGAAAGCAGUACGGUAAGAUCACAUGAGGAUCACCCAUGUAGAAGGCACGAGCUGAU	0.0166 µM	0.0369 µM		
GUGUACAGAGGAUAUACAUGAGCAUGGAAACAUGCAACUUCACAUGAGGAUCACCCAUGUAGAAGGCUGUACAC	0.0251 µM	0.111 µM		
CUGUUAUAGGUCCAGAAUUACAACAUGAGGAUCACCCAUGUGCAGGAUAUCGGGUUGAUAGGCGCCGAGAAGGGUAUAGUCACG	0.0758 µM	0.0708 µM		
ACAUGAGGAUCACCCAUGUUGCGAGUAGAAGGCUAUAAGAAACGGGAUGAAGAAAUCCACGCAAUAGAGGAUAUACGAAUUGGA			0.0121 µM	0.00778 µM
CCUUCAGCGAACGAUACGAAUGGACAUGAGGAUCACCCAUGUAGAAGGACAGGAGAAUAACGACUGUAGGAUAUACAUUUAGUG	0.0223 µM	0.0286 µM		
UCGGCCGCCGUGAGGAUAUGCCCGCGCGCCCGCGGGCAGAAGGCACAUGAGGAUCACCCAUGUCCCGCGGCACU	0.0154 µM	0.0274 µM		
GGACAGGACAGAGGAUAUACGUGCUAGAGAUACUAGCAAAAUUUCCUCACAUGAGGAUCACCCAUGUAGAAGGCUGUCCUAUCG	0.00739 µM	0.123 µM		
GAGCGGAUGUCAGGAUAUCGCCGCGUGAAAAGGCGAGAAGGGACAUGAGGAUCACCCAUGUACUCAUAGGGCCAGCUUGGGCUA	0.00971 µM	0.0291 µM		
GGAUAGGACAGAGGAUAUACGCGCUAGAGAUACUAGCAAAAUUUCCUCACAUGAGGAUCACCCAUGUAGAAGGCUGUCCUAUCG	0.0201 µM	0.58 µM		
CCCUAAUAUCGAGGAUAUGUCUAGACACAUGAGGAUCACCCAUGUAUGUGUAUAGAAGGCGAUAUUAACAGCAUGUUACAUCCC			0.0462 µM	0.0217 µM
AUAUAUACAAAGUUACAUGAGGAUCACCCAUGUUUAUUGGGAAGAAGGGUAACAUUAUUAGAUGUAUAGGAUAUUUCACGAUUG			0.513 µM	0.32 µM
GGUCGCAAGUAAGGAUAUGCAUAUGAAACAUAUGCAGAAGGUACAUGAGGAUCACCCAUGUUAAUGCAAAGCGAAUAAGCGACC	0.0155 µM	0.0196 µM		
AAGAAGAACGCAGGAUAUCUCACCCAUGUAAGAAGAGAAGGGCGACAUGAGGAUCACCCAUGUCAACAUGAGGAUCACCCAUGU	0.0596 µM	0.0889 µM		
CGAAGUCCGUAGAAGGGUGACAUGAGGAUCACCCAUGUGCGAGCGGAGGGAGUCAUCGGCUCGCCACAGGAUAUACGGAGCACG			0.0581 µM	0.0492 µM
UUACUUGUGCAGAAGGGCAUUGAAUUAGGUUUUUAGGUUGAUCAGAAAUGCAGGAUAUGUUAAACAUGAGGAUCACCCAUGUAC			0.0669 µM	0.0139 µM
CCUAAGGACACAGGAUAUAGCGUGGUGGCUGUGCUCCAACGGCGAGCGGCGCUAGAAGGGUGACCACAUGAGGAUCACCCAUGU			0.665 µM	0.177 µM
ACAUGAGGAUCACCCAUGUAUUCAUAGGAUAUACUACAUGAGUUUCAUUCAUGUAAACUUGUAUUGUAGAAGGAUGUUACAUGU	0.0164 µM	0.0192 µM		
GUAGCAUAGGGAGGAUAUUCAUAUAAUAAAUAAACAUGAGGAUCACCCAUGUGGCGAAAGCCUUGGGAGAAGGCCCAAUGCUAC			0.866 µM	0.0362 µM
AGUUCACAUGAGGAUCACCCAUGUCAGGAUAUCGACUGAACAGCUUCGGCUGUUCAGUCGAGAAGGGACAAUUA	0.0466 µM	0.104 µM		
AUUAUAAAGUCAGGAUAUCGGUUUAUAAUAUUACGAGAAGGGACAUGAGGAUCACCCAUGUAUUAACACUACUAUGUCAACUAA	0.0466 µM	0.0434 µM		
UGUCGGAGCAGAGGAUAUUACAUGAGGAUCACCCAUGUAUGAACCAAUAGCUGGAAACAGCAAUGUAAGAAGGCUGCUCCGGCA	0.0118 µM	0.186 µM		
GACUUUUCUGAGGAUAUUGCAUCACCCGAUCUAUAAGAAGGCAGAACAUGAGGAUCACCCAUGUGGGUUUCUAG	0.0247 µM	0.0336 µM		
UUAUGAUUAAGAGGAUAUAUACAACAUGAGGAUCACCCAUGUACCCAUGUAGUAGAAGGUUUAUUUUUAUAUAAUAAUAUAAUU			0.115 µM	0.0649 µM

Sequence	apparent Kd [1]	apparent Kd [2]	apparent Kd [3]	apparent Kd [4]
AGAUAGCGAAUAGUAAUAAAAGUACAGGAUAUGUUACAUGAGGAUCACCCAUGUAUUGGGUAAGAACAGAAGGGUACGCUAGAG	0.144 µM	0.123 µM		
GGGCUGUCAGGAUAUUUUGGGCCCGGGUAAACCCGGGCCCGGGAGAAGGGACAUGAGGAUCACCCAUGUGGCCC	0.0347 µM	0.0373 µM		
UCGUUGUCAGGAUAUCGUUAAUUUAGUUGUUUGUAUUAGUUCGAGAAGGGACAUGAGGAUCACCCAUGUUUGCU	0.0301 µM	0.0709 µM		
UGAUCAAAUGUCAGGAUAUGCUGUUGGAAACAACAGCAGAAGGGACAUGAGGAUCACCCAUGUCUUGUCGAUUU	0.0214 µM	0.112 µM		
GCAAUCGCAUGAGGAUAUGCUGGAGUUUAGACAGCAGAAGGCAUGUCAUAAGACAUGAGGAUCACCCAUGUAGUUACAAUGGCA			0.041 µM	0.0119 µM
CGCCGACAUGAGGAUCACCCAUGUCACAACUGGUCAGGAUAUGGUAUGAUUUGGCUAUUGCCAGAAGGGACCUCAG			0.0505 µM	0.021 µM
CAGCCCUGAGGAUAUCCCUCCUUGUACAUGAGGAUCACCCAUGUUCUCCUCUGGGCUUUGGGAGAAGGCAGGUCUC	0.0268 µM	0.0264 µM		
AGUCUGUGGCAACUAUCCUCACAUGAGGAUCACCCAUGUAGGGAGGAUAUGCAUUUAAAGAAGUGGCAGAAGGCCCUACACGGA	0.0832 µM	0.0321 µM		
UCUAUCAGAGGAUAUACAUGAGGAUCACCCAUGUCAGUCGAACGGGAUGGAAGGUUAGGUAGAAGGUUGUAGAU	0.0398 µM	0.0412 µM		
CGCUGGUGACAGCAUCCAUCAAAACAUGAGGAUCACCCAUGUAGAAGGCUGUACGGUUACCGUACAGAGGAUAUACAAUGAUGU	0.016 µM	0.0272 µM		
CCUGACGCAUCAGGAUAUGCUUACAUCCAUGUUGCAGAAGGGAUGCGUUCUGAAAACAUGAGGAUCACCCAUGUAAGCGGCCAA			0.082 µM	0.0522 µM
CAGUACAGAGGAUAUACAUGAGGAUCACCCAUGUGUUUCAGCUAGGAGACUAGCGAAAGUAGAAGGCUGUACUG	0.00957 µM	0.0251 µM		
AAGAAGUCAGGAUAUGCAUGGCGGGACUUGCGUCGUGGCGUGCAGAAGGGACAUGAGGAUCACCCAUGUGGAGU	0.155 µM	0.241 µM		
AGCUACGUUUCGUAGCAGUGUCAUCGAGAAGGCUCAUAAACAUGAGGAUCACCCAUGUAUUCAUGGGAGGAUAUCGAUGAUACA			0.0322 µM	0.00604 µM
UUUAGGAGUCAAGGAUAUGCUACCGUUUCGGUAGCAGAAGGUGAUCACAUGAGGAUCACCCAUGUAUGCAUGCGUGAGCGUGCU			0.0501 µM	0.623 µM
UACAUGAGGAUCACCCAUGUUUUGUCGUGUAUGGUAUUUAUCUAGGAUAUCAAUUGAGUUAUUUAUGAGAAGGAGAAUAUUAAU	0.0417 µM	0.044 µM		
AAGAAGUUAGGAUAUGCUGCUCGUCACAAAAGUGAUGAGUAGCAGAAGGAACAUGAGGAUCACCCAUGUAAAGA	0.0323 µM	0.0229 µM		
ACUUAUGAAGGAUAUACUAGCGACAUGCACUCAACACACGCACAUGAGGAUCACCCAUGUAGAAGGUCAAACAU	0.0257 µM	0.0224 µM		
UCGCUGCGAGGAUAUACGUGCGCGCGCGCGCGCGCGCGCGUACAUGAGGAUCACCCAUGUAGAAGGCGCGCUGC	0.0171 µM	0.0171 µM		
CAUCCACAUGAGGAUCACCCAUGUGAGGAUAUGAUACUAUGUACUUCGGUACAUAGUAUCAGAAGGCACAGGUG	0.12 µM	0.0374 µM		
CCGGAAACGGGUAGCCUGACAUGAGGAUCACCCAUGUGAUCCUAGGAUAUGGAUCCUAAUUGGAUCCAGAAGGAGGUUGGCUAC			1.28 µM	0.368 µM
GGGUGACAUGAGGAUCACCCAUGUGAGGAUAUCUGGAUACUCUUUAUUUUAGAUAUCCAGAGAAGGCACACCCU	0.501 µM	0.306 µM		
UAUGGUUAAGUCAGGAUAUGCUCAUAGAGGUCUGUGCAGAAGGGACAUGAGGAUCACCCAUGUAUGGUCGUGUU	0.254 µM	0.237 µM		
ACCUAUUUGGAGAAGGCCAGAAUGAUUAGGCUAAGGCGUGAUCCUGCAUGGAGGAUAUCCAAAACAUGAGGAUCACCCAUGUUC			0.13 µM	0.0712 µM
GAGCUAUGAGGAUAUGCAUAUAUGCGGUUUCGUGUGGUACUACAUGAGGAUCACCCAUGUAGAAGGCGUGGCAG	0.016 µM	0.0175 µM		
GGAUGAUUAAUAGGAUAUUAGUUGUAAAAUGGUUAAGAAGGAUUAAUGAUUUAAACGACCAGUUACAUGAGGAUCACCCAUGUA			0.0216 µM	0.0189 µM
AUUAAUAAGUAGAAGGACGGAGAGUAUGAAGUCGUAGGAUAUACAAUAGACAUGAGGAUCACCCAUGUAUGUUGGGUGUGAAUG	0.376 µM	0.254 µM		
